Results taken from ChEMBL document CHEMBL1150111, “Natural products inhibiting Candida albicans secreted aspartic proteases from Lycopodium cernuum” (J Nat Prod, 2002).
In brackets after ≈: the same amount, converted by molar mass. Activity calls are given as the source filed them. No cut-off for these calls is given here.

Key:
Candida albicans = assay: (§1) Inhibition of Candida albicans secreted aspartic protease
Method in brief: (§2)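 Candida albicans secreted aspartic protease (SAP) inhibition assay run by the earlier published method. Aspartic protease inhibitor pepstatin A served as positive control. Activity is reported as IC50 in µg/mL.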

[1] = as §1; method in brief: as §2

In the case of `CC1(C)[C@H](O)CC[C@]2(C)[C@H]3CC[C@H]4[C@@](C)(CC[C@@H]5[C@]4(C)CC[C@H](O)[C@]5(C)C(=O)O)C[C@]3(O)[C@@H](O)C[C@@H]12`, the Activity (Candida albicans) is reported as “inactive”.
`CC(C)CC(=O)N[C@H](C(=O)N[C@H](C(=O)N[C@@H](CC(C)C)[C@@H](O)CC(=O)N[C@@H](C)C(=O)N[C@@H](CC(C)C)[C@@H](O)CC(=O)O)C(C)C)C(C)C` [PEPSTATIN] gave an IC50 [1] of 0.0015 µg/mL (≈ 0.00219 µM).
In the case of `CC1(C)[C@@H](O)CC[C@@]2(C)[C@H]1CC[C@@]1(C)CC3=CC[C@H]4C(C)(C)[C@@H](O)CC[C@]4(C)[C@H]3CC[C@@H]12`, the Activity (Candida albicans) is reported as “inactive”.
With `CC(=O)O[C@H]1CC[C@@]2(C)[C@@H](CC[C@@]3(C)C[C@@]4(O)CC[C@H]5C(C)(C)[C@H](OC(C)=O)CC[C@]5(C)[C@H]4CC[C@@H]32)[C@@]1(C)C(=O)O` the Activity (Candida albicans) was “inactive”.
In the case of `O=C(/C=C/c1ccc(O)cc1)OC[C@H]1O[C@@H](Oc2ccc(-c3cc(=O)c4c(O)cc(O)cc4o3)cc2)[C@H](OC(=O)/C=C/c2ccc(O)cc2)[C@@H](O)[C@@H]1O`, the IC50 [1] is reported as 8.5 µg/mL (≈ 11.7 µM).
For `CC1(C)[C@@H](O)CC[C@@]2(C)[C@H]1CC[C@@]1(C)CC3=CC[C@H]4C(C)(C)[C@H](O)CC[C@]4(C)[C@H]3CC[C@@H]12`, the Activity (Candida albicans) was “inactive”.
For `CC(=O)O[C@H]1CC[C@@]2(C)[C@@H](CC[C@@]3(C)CC4=CC[C@H]5C(C)(C)[C@H](OC(C)=O)CC[C@]5(C)[C@H]4CC[C@@H]32)[C@@]1(C)C(=O)O`, the Activity (Candida albicans) was “inactive”.
Compound `C[C@@]12CC[C@@H]3[C@](C)(CC[C@H](O)[C@]3(C)C(=O)O)[C@H]1CC[C@@H]1[C@@]3(C)CC[C@@H](O)[C@](C)(CO)[C@@H]3C[C@H](O)[C@@]1(O)C2` [LYCERNUIC ACID C] has an IC50 [1] of 20 µg/mL (≈ 38.3 µM).
For `CC(=O)O[C@H]1CC[C@@]2(C)[C@@H](CC[C@@]3(C)C[C@@]4(O)[C@H](CC[C@@H]32)[C@@]2(C)CC[C@@H](OC(C)=O)C(C)(C)[C@@H]2C[C@@H]4O)[C@@]1(C)C(=O)O`, the Activity (Candida albicans) was “inactive”.
With `CC(=O)O[C@H]1CC[C@@]2(C)[C@@H](CC[C@@]3(C)CC4=C(CC[C@@H]32)[C@@]2(C)CC[C@@H](OC(C)=O)C(C)(C)[C@@H]2CC4)[C@@]1(C)C(=O)O` the Activity (Candida albicans) was “inactive”.
In the case of `C[C@@]12CC[C@@H]3[C@](C)(CC[C@H](O)[C@]3(C)C(=O)O)[C@H]1CC[C@H]1C(=CC[C@@H]3[C@]1(C)CC[C@@H](O)[C@]3(C)CO)C2`, the Activity (Candida albicans) is reported as “inactive”.
In the case of `CC1(C)[C@H](O)CC[C@]2(C)[C@H]3CC[C@H]4[C@@](C)(CC[C@@H]5[C@]4(C)CC[C@H](O)[C@]5(C)C(=O)O)CC3=CC[C@@H]12`, the Activity (Candida albicans) is reported as “inactive”.
For `CC1(C)[C@H](O)CC[C@]2(C)[C@H]3CC[C@H]4[C@@](C)(CC[C@@H]5[C@]4(C)CC[C@@H](O)[C@]5(C)CO)CC3=CC(=O)[C@@H]12`, the Activity (Candida albicans) was “inactive”.
For `CC(=O)O[C@H]1CC[C@@]2(C)[C@@H](CC[C@@]3(C)C[C@@]4(O)[C@H](O)C[C@H]5C(C)(C)[C@H](OC(C)=O)CC[C@]5(C)[C@H]4CC[C@@H]32)[C@@]1(C)C(=O)O`, the Activity (Candida albicans) was “inactive”.
For `COC(=O)[C@]1(C)[C@@H]2CC[C@@]3(C)CC4=CC(=O)[C@@H]5[C@](C)(CC[C@@H](O)[C@]5(C)CO)[C@H]4CC[C@@H]3[C@@]2(C)CC[C@@H]1O`, the Activity (Candida albicans) was “inactive”.
In the case of `CC(=O)OC[C@]1(C)[C@@H]2C[C@H](OC(C)=O)[C@@]3(O)C[C@]4(C)CC[C@@H]5[C@](C)(CC[C@H](OC(C)=O)[C@]5(C)C(=O)O)[C@H]4CC[C@@H]3[C@@]2(C)CC[C@H]1OC(C)=O`, the Activity (Candida albicans) is reported as “inactive”.
For `CC1(C)[C@H](O)CC[C@@]2(C)[C@H]1CC[C@]1(O)C[C@]3(C)CC[C@@H]4[C@](C)(CC[C@H](O)[C@]4(C)C(=O)O)[C@H]3CC[C@@H]12`, the Activity (Candida albicans) was “inactive”.
For `COC(=O)[C@@]1(C)[C@H](O)CC[C@@]2(C)[C@H]1CC[C@@]1(C)CC3=CC(=O)[C@@H]4[C@](C)(CC[C@@H](O)[C@]4(C)CO)[C@H]3CC[C@@H]12`, the Activity (Candida albicans) was “inactive”.
